Measurements pooled from the literature.
Compare with care: the assays were run in different laboratories.
Target: Mitogen-activated protein kinase 12 (MAPK12, Homo sapiens, UniProt P53778)
Residues used in one study (P53778 1-367): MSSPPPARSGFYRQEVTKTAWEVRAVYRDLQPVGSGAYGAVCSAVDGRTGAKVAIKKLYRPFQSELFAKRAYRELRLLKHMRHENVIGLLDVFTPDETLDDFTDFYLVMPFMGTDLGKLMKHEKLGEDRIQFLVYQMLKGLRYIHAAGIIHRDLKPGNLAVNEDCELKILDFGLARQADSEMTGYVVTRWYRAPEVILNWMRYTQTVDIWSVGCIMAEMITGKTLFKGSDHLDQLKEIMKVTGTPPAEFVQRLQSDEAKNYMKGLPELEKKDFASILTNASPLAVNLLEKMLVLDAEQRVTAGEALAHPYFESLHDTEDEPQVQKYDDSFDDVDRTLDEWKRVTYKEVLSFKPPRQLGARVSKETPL

| SMILES | test | conditions | remaining binding [%] |
| --- | --- | --- | --- |
| c1cnn2ncc(-c3ccnc(N4CCC45COC5)n3)c2c1 | binding | 1 µM | 65 |
| C[C@@H]1CN(c2cc(-c3n[nH]c4ccc(OC5(C)CC5)cc34)ncn2)C[C@H](C)O1 | cell-free assay, competition with immobilised ligand | 0.1 µM | 96 |
| O=C(NCCCN1CCOCC1)c1ccc(Nc2nccc(-c3cc4ccccc4s3)n2)cc1 | binding, competition with immobilised ligand | 1 µM | 100 |
| COc1ncc2cc3ccccc3nc2c1C#N | cell-free assay, competition with immobilised ligand | 5 µM | 96 |
| N[C@H]1CCN(c2nccc(-c3cnn4ncccc34)n2)C1 | binding | 1 µM | 86 |
| c1cncc(-c2cccc(Nc3nccc(NC4CCCCC4)n3)c2)c1 | binding, competition with immobilised ligand | 10 µM | 84 |
| CN(C)c1ncc(F)c(-c2cnn3ncccc23)n1 | binding | 1 µM | 100 |
| O=C(NCC1CCOCC1)c1n[nH]cc1NC(=O)c1c(F)cccc1F | binding, competition with immobilised ligand | 1 µM | 100 |
| COc1cnc(Nc2cccc(S(N)(=O)=O)c2)nc1N1CCN(c2ccccc2)CC1 | binding, competition with immobilised ligand | 1 µM | 91 |
| COc1ccnn2ncc(-c3ccnc(N(C)C)n3)c12 | binding | 1 µM | 100 |
| CC1=C(C#N)C(c2ccc3c(c2)c(NC(=O)c2ccccc2C)nn3C)C(C#N)=C(C)N1 | cell-free assay, competition with immobilised ligand | 1 µM | 68 |
| O=C(NCCCN1CCOCC1)c1ccc(Nc2ncc(Cl)c(-c3ccc(Cl)s3)n2)cc1 | binding, competition with immobilised ligand | 1 µM | 100 |
| Cc1cc(Nc2nccc(C)n2)cc(-c2cnc([C@@]3(O)CC[C@H](C(=O)O)C(C)(C)C3)s2)c1 | binding, competition with immobilised ligand | 1 µM | 31.2 |
| Cc1cnc(Nc2ccc(C(=O)N3CCC(N4CCCC4)CC3)cc2)nc1-c1cc2ccccc2s1 | binding, competition with immobilised ligand | 1 µM | 81 |
| Cn1cc(Cl)c2c(Oc3c(F)cc(Nc4cc(Cl)nc(N)n4)cc3F)ccnc21 | cell-free assay, competition with immobilised ligand | 0.1 µM | 100 |
| C[C@@H](c1ccc(-n2cnc3c(N)ncnc32)cc1)N1CCc2nn(C)c(Cc3ccccc3)c2C1=O | binding, competition with immobilised ligand | 0.1 µM | 90 |
| Cc1cc(NC(=O)c2cccc(S(F)(F)(F)(F)F)c2)cc(-n2ccn3nc(-c4cccnc4)cc23)c1 | cell-free assay, competition with immobilised ligand | 1 µM | 41.7 |
| C[C@H]1CCN(c2nccc(-c3cnn4ncccc34)n2)C1 | binding | 1 µM | 37 |
| Cc1nc(N2CC[C@@H](O)C2)ncc1-c1cc(C(F)(F)F)cc2[nH]ncc12 | binding, competition with immobilised ligand | 1 µM | 100 |
| CN(c1nccc(-c2cnn3ncccc23)n1)C1CC1 | binding | 1 µM | 100 |
